Measured values taken from ChEMBL document CHEMBL4689842, “EUbOPEN Chemogenomics Library wave 1” (2021).
“And” between values parts separate entries of the source, which are not always exact repeats. Equal entries are not always repeated.

What was measured:
Assay type in all cases: toxicity, cell-based
Fibroblast [1] = test: Multiplex assay against human fibroblast; settings: 10 µM, compound concentration 10 uM
Procedure, shortened: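 Hoechst33342, BioTracker Green Microtubule Cytoskeleton Dye, MitoTracker Red and Annexin V Alexa Fluor 680 were added to live cells at seeding, and imaging on a CQ1 microscope at 37°C and 5% CO2 followed compound addition. Gating by CellPathfinder machine learning separated cells into Hoechst high-intensity objects or normal cells, then normal cells into healthy, pyknosed or fragmented nuclei, then pyknosed cells into mitotic or apoptotic. Per cents of healthy-nucleus cells are reported for the tubulin, mitochondrial-mass and membrane-permeability phenotypes.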

HEK-293T = test: Incucyte cell viability with HEK293T; settings: human, 10 µM, compound concentration 10 uM; also: filed as whole numbers so only -1 and 0 and 1 occur
U2OS = test: Incucyte cell viability with U2OS; settings: human, 10 µM, compound concentration 10 uM; also: filed as whole numbers so only -1 and 0 and 1 occur
Fibroblast [2] = test: Incucyte cell viability with human fibroblast; settings: 10 µM, compound concentration 10 uM; also: filed as whole numbers so only -1 and 0 and 1 occur
[3] = 6 h, replicate number 1, timepoint 6 hours
[4] = 12 h, replicate number 1, timepoint 12 hours
[5] = 18 h, replicate number 1, timepoint 18 hours
[6] = 24 h, replicate number 1, timepoint 24 hours
[7] = 0 h, replicate number 2, timepoint 0 hours
[8] = 6 h, replicate number 2, timepoint 6 hours
[9] = 12 h, replicate number 2, timepoint 12 hours
[10] = 18 h, replicate number 2, timepoint 18 hours
[11] = 24 h, replicate number 2, timepoint 24 hours
[12] = 0 h, replicate number 1, timepoint 0 hours

With COc1cc(N2CCC(N3CCN(C)CC3)CC2)ccc1Nc1ncnc(Nc2ccccc2S(=O)(=O)C(C)C)n1 [ASP-3026] the “Population Apoptotic (%)” value (Fibroblast [1]; 12 h, replicate 1) was 72% and 66%, the “Population Fragmented Nuclei (%)” value (Fibroblast [1]; 12 h, replicate 1) was 30% and 23% and the “Population Healthy Nuclei (%)” value (Fibroblast [1]; 12 h, replicate 1) was 55% and 60%. The “Population Hoechst High Intensity Objects (%)” value (Fibroblast [1]; 12 h, replicate 1) was 14% and 18%, the “Population Membrane Permeable-Phenotype (%)” value (Fibroblast [1]; 12 h, replicate 1) was 11% and 9% and the “Population Mitochondria Different-Phenotype (%)” value (Fibroblast [1]; 12 h, replicate 1) was 6% and 7%. The “Population Mitotic Cells (%)” value (Fibroblast [1]; 12 h, replicate 1) was 27% and 33%, the “Population Normal (%)” value (Fibroblast [1]; 12 h, replicate 1) was 85% and 81% and the “Population Pyknosed Nuclei (%)” value (Fibroblast [1]; 12 h, replicate 1) was 13% and 16%. For the same molecule, the “Total Cell Count” value (Fibroblast [1]; 12 h, replicate 1) was 252 and 249, the “Population Apoptotic (%)” value (Fibroblast [1]; 12 h, replicate 2) was 80% and 100% and the “Population Fragmented Nuclei (%)” value (Fibroblast [1]; 12 h, replicate 2) was 66% and 72%. The “Population Healthy Nuclei (%)” value (Fibroblast [1]; 12 h, replicate 2) was 24% and 21%, the “Population Hoechst High Intensity Objects (%)” value (Fibroblast [1]; 12 h, replicate 2) was 38% and 53% and the “Population Membrane Permeable-Phenotype (%)” value (Fibroblast [1]; 12 h, replicate 2) was 8% and 18%. The “Population Mitochondria Different-Phenotype (%)” value (Fibroblast [1]; 12 h, replicate 2) was 16% and 0%, the “Population Mitotic Cells (%)” value (Fibroblast [1]; 12 h, replicate 2) was 20% and 0% and the “Population Normal (%)” value (Fibroblast [1]; 12 h, replicate 2) was 61% and 46%. The “Population Pyknosed Nuclei (%)” value (Fibroblast [1]; 12 h, replicate 2) was 10% and 5%, the “Total Cell Count” value (Fibroblast [1]; 12 h, replicate 2) was 81 and 110 and the “Population Apoptotic (%)” value (Fibroblast [1]; 24 h, replicate 1) was 79%. For the same molecule, the “Population Fragmented Nuclei (%)” value (Fibroblast [1]; 24 h, replicate 1) was 38% and 22%, the “Population Healthy Nuclei (%)” value (Fibroblast [1]; 24 h, replicate 1) was 50% and 63% and the “Population Hoechst High Intensity Objects (%)” value (Fibroblast [1]; 24 h, replicate 1) was 18% and 16%. For the same molecule, the “Population Membrane Permeable-Phenotype (%)” value (Fibroblast [1]; 24 h, replicate 1) was 15% and 7%, the “Population Mitochondria Different-Phenotype (%)” value (Fibroblast [1]; 24 h, replicate 1) was 1% and 3% and the “Population Mitotic Cells (%)” value (Fibroblast [1]; 24 h, replicate 1) was 20%. For the same molecule, the “Population Normal (%)” value (Fibroblast [1]; 24 h, replicate 1) was 81% and 83%, the “Population Pyknosed Nuclei (%)” value (Fibroblast [1]; 24 h, replicate 1) was 11% and 14% and the “Total Cell Count” value (Fibroblast [1]; 24 h, replicate 1) was 260 and 264. For the same molecule, the “Population Apoptotic (%)” value (Fibroblast [1]; 24 h, replicate 2) was 50% and 100%, the “Population Fragmented Nuclei (%)” value (Fibroblast [1]; 24 h, replicate 2) was 76% and 67% and the “Population Healthy Nuclei (%)” value (Fibroblast [1]; 24 h, replicate 2) was 18% and 28%. For the same molecule, the “Population Hoechst High Intensity Objects (%)” value (Fibroblast [1]; 24 h, replicate 2) was 45% and 53%, the “Population Membrane Permeable-Phenotype (%)” value (Fibroblast [1]; 24 h, replicate 2) was 14% and 26% and the “Population Normal (%)” value (Fibroblast [1]; 24 h, replicate 2) was 54% and 46%. For the same molecule, the “Population Pyknosed Nuclei (%)” value (Fibroblast [1]; 24 h, replicate 2) was 5% and 3%, the “Total Cell Count” value (Fibroblast [1]; 24 h, replicate 2) was 70 and 112 and the “Growth Rate” value (HEK-293T; [3]) was 0. The “Growth Rate” value (HEK-293T; [4]) was 0, the “Growth Rate” value (HEK-293T; [5]) was 0 and the “Growth Rate” value (HEK-293T; [6]) was 0. For the same molecule, the “Growth Rate” value (U2OS; [7]) was 0, the “Growth Rate” value (U2OS; [3]) was 0 and the “Growth Rate” value (U2OS; [8]) was 1. The “Growth Rate” value (U2OS; [4]) was 0, the “Growth Rate” value (U2OS; [5]) was 0 and the “Growth Rate” value (U2OS; [6]) was 0. The “Growth Rate” value (Fibroblast [2]; [7]) was 0, the “Growth Rate” value (Fibroblast [2]; [3]) was 0 and the “Growth Rate” value (Fibroblast [2]; [4]) was 0. For the same molecule, the “Growth Rate” value (Fibroblast [2]; [5]) was 0 and the “Growth Rate” value (Fibroblast [2]; [6]) was 0.
In the case of Cc1nc(-c2ccc(C(F)(F)F)cc2)sc1COc1ccc([C@H](CC(=O)O)c2ccon2)cc1, the “Growth Rate” value (HEK-293T; [7]) is reported as 0, the “Growth Rate” value (HEK-293T; [3]) is reported as 0 and the “Growth Rate” value (HEK-293T; [8]) is reported as 1. For the same molecule, the “Growth Rate” value (HEK-293T; [4]) was 0, the “Growth Rate” value (HEK-293T; [5]) was 0 and the “Growth Rate” value (HEK-293T; [6]) was 0. The “Growth Rate” value (U2OS; [7]) was 0, the “Growth Rate” value (U2OS; [8]) was 0 and the “Growth Rate” value (U2OS; [4]) was 0. For the same molecule, the “Growth Rate” value (U2OS; [9]) was 1, the “Growth Rate” value (U2OS; [5]) was 0 and the “Growth Rate” value (U2OS; [10]) was 1. The “Growth Rate” value (U2OS; [6]) was 0, the “Growth Rate” value (U2OS; [11]) was 1 and the “Growth Rate” value (Fibroblast [2]; [12]) was 0. For the same molecule, the “Growth Rate” value (Fibroblast [2]; [3]) was 0, the “Growth Rate” value (Fibroblast [2]; [4]) was 1 and the “Growth Rate” value (Fibroblast [2]; [9]) was 0. For the same molecule, the “Growth Rate” value (Fibroblast [2]; [5]) was 1, the “Growth Rate” value (Fibroblast [2]; [10]) was 0 and the “Growth Rate” value (Fibroblast [2]; [6]) was 0.
O=C(NOCC1CC1)c1ccc(F)c(F)c1Nc1ccc(I)cc1Cl [CI-1040] was tested, and the “Growth Rate” value (HEK-293T; [12]) was 0, the “Growth Rate” value (HEK-293T; [7]) was 1 and the “Growth Rate” value (HEK-293T; [8]) was 0. The “Growth Rate” value (HEK-293T; [4]) was 0, the “Growth Rate” value (HEK-293T; [5]) was 0 and the “Growth Rate” value (HEK-293T; [6]) was 0. For the same molecule, the “Growth Rate” value (U2OS; [12]) was 0, the “Growth Rate” value (U2OS; [3]) was 0 and the “Growth Rate” value (U2OS; [4]) was 0. The “Growth Rate” value (U2OS; [5]) was 0, the “Growth Rate” value (U2OS; [6]) was 0 and the “Growth Rate” value (Fibroblast [2]; [12]) was 0. For the same molecule, the “Growth Rate” value (Fibroblast [2]; [8]) was 1, the “Growth Rate” value (Fibroblast [2]; [4]) was 1 and the “Growth Rate” value (Fibroblast [2]; [5]) was 1. The “Growth Rate” value (Fibroblast [2]; [6]) was 1.
In the case of CS(=O)(=O)NCC[C@H](NC(=O)c1cncc2c1cnn2-c1ccc(F)cc1)c1ccnc(S(C)(=O)=O)c1 [BI 9307], the “Growth Rate” value (HEK-293T; [12]) is reported as 0, the “Growth Rate” value (HEK-293T; [3]) is reported as 1 and the “Growth Rate” value (HEK-293T; [4]) is reported as 1. For the same molecule, the “Growth Rate” value (HEK-293T; [5]) was 1, the “Growth Rate” value (HEK-293T; [6]) was 1 and the “Growth Rate” value (U2OS; [12]) was 0. The “Growth Rate” value (U2OS; [4]) was 1, the “Growth Rate” value (U2OS; [5]) was 1 and the “Growth Rate” value (U2OS; [6]) was 1. The “Growth Rate” value (Fibroblast [2]; [12]) was 0, the “Growth Rate” value (Fibroblast [2]; [8]) was 0 and the “Growth Rate” value (Fibroblast [2]; [9]) was 0. For the same molecule, the “Growth Rate” value (Fibroblast [2]; [10]) was 1 and the “Growth Rate” value (Fibroblast [2]; [11]) was 0.
In the case of Cc1nnn(-c2ccc(-c3ccc(C4(C(=O)O)CC4)cc3)cc2)c1NC(=O)O[C@H](C)c1ccccc1, the “Growth Rate” value (HEK-293T; [12]) is reported as 0, the “Growth Rate” value (HEK-293T; [3]) is reported as 0 and the “Growth Rate” value (HEK-293T; [4]) is reported as 0. The “Growth Rate” value (HEK-293T; [9]) was 1, the “Growth Rate” value (HEK-293T; [5]) was 0 and the “Growth Rate” value (HEK-293T; [10]) was 1. The “Growth Rate” value (HEK-293T; [6]) was 0, the “Growth Rate” value (U2OS; [12]) was 0 and the “Growth Rate” value (U2OS; [4]) was 1. For the same molecule, the “Growth Rate” value (U2OS; [5]) was 1, the “Growth Rate” value (U2OS; [6]) was 1 and the “Growth Rate” value (Fibroblast [2]; [12]) was 0.
In the case of C=CC(=O)N1CCC([C@@H]2CCNc3c(C(N)=O)c(-c4ccc(Oc5ccccc5)cc4)nn32)CC1 [ZANUBRUTINIB], the “Growth Rate” value (HEK-293T; [12]) is reported as 0, the “Growth Rate” value (HEK-293T; [4]) is reported as 0 and the “Growth Rate” value (HEK-293T; [5]) is reported as 0. For the same molecule, the “Growth Rate” value (HEK-293T; [6]) was 0, the “Growth Rate” value (U2OS; [12]) was 0 and the “Growth Rate” value (U2OS; [3]) was 0. For the same molecule, the “Growth Rate” value (U2OS; [4]) was 0, the “Growth Rate” value (U2OS; [5]) was 0 and the “Growth Rate” value (U2OS; [6]) was 0. For the same molecule, the “Growth Rate” value (Fibroblast [2]; [12]) was 1, the “Growth Rate” value (Fibroblast [2]; [7]) was 0 and the “Growth Rate” value (Fibroblast [2]; [3]) was 0. The “Growth Rate” value (Fibroblast [2]; [4]) was 0, the “Growth Rate” value (Fibroblast [2]; [5]) was 0 and the “Growth Rate” value (Fibroblast [2]; [10]) was 1. For the same molecule, the “Growth Rate” value (Fibroblast [2]; [6]) was 0 and the “Growth Rate” value (Fibroblast [2]; [11]) was 1.
